What all share (assay type): functional, Homo sapiens
Assay [1] relates to HUVEC. The assay can be described thus: Decrease in zinc finger and BTB domain containing 16 gene expression in HUVEC at 5 ug/ml after 4 hrs relative to control.
The test system of assay [2] is HUVEC. Nature of the assay: Decrease in AT rich interactive domain 1A gene expression in HUVEC at 5 ug/ml after 4 hrs relative to control.
Assay [3] deals with HUVEC. Nature of the assay: Increase in TI-PARP gene expression in HUVEC at 5 ug/ml after 4 hrs relative to control.
In assay [4] the test system is HUVEC. The assay can be described thus: Increase in SerpinB2 gene expression in HUVEC at 5 ug/ml after 4 hrs relative to control. Put shortly: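 HUVEC exposed to the purified compound at 5 μg/ml. SerpinB2 mRNA quantified by real-time RT-PCR against untreated control HUVEC, reported as log2 relative quantity (log2RQ). The same SerpinB2 RT-PCR read-out guided activity-based fractionation of the herbal extract.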

Assay [5] has as its system HUVEC. The assay can be described thus: Decrease in mesenchyme homebox2 gene expression in HUVEC at 5 ug/ml after 4 hrs relative to control.
In assay [6] the test system is HUVEC. The assay can be described thus: Increase in COX2 gene expression in HUVEC at 5 ug/ml after 4 hrs relative to control.
Assay [7] has as its system HUVEC. The assay can be described thus: Decrease in perlecan gene expression in HUVEC at 5 ug/ml after 4 hrs relative to control.
Assay [8] concerns HUVEC. The assay can be described thus: Decrease in ATP-binding cassette, subfamily G, member 1 gene expression in HUVEC at 5 ug/ml after 4 hrs relative to control.
The test system of assay [9] is HUVEC. Nature of the assay: Increase in CYP450, family 1, subfamily B, polypeptide 1 gene expression in HUVEC at 5 ug/ml after 4 hrs relative to control.
Assay [10] has as its system HUVEC. The assay can be described thus: Increase in solute carrier family 7, member 11 gene expression in HUVEC at 5 ug/ml after 4 hrs relative to control.

This passage reports Fold change results from ChEMBL document CHEMBL1140583, “A polyacetylene compound from herbal medicine regulates genes associated with thrombosis in endothelial cells” (2007).

Turning to `C/C=C/C#CC#C/C=C/CCC(CCOC(C)=O)OC(C)=O` (stereo not given), the Fold change with HUVEC [1] was -2; in the assay on HUVEC [2], -1.9; in the assay on HUVEC [3], 2.3; in the assay on HUVEC [4] it was 2; in the assay with HUVEC [5], -2.1; with HUVEC [6] it was 2. The Fold change was -1.7 in the assay on HUVEC [7], -1.9 in the assay on HUVEC [8], 6.5 in the assay with HUVEC [9] and 2.3 with HUVEC [10].
